# Test results as given in article PMC4063182 (Journal of the American Chemical Society, 2014).
# Substitutions are numbered along the chain they refer to. Like-named read-outs stand apart in the source and are kept apart here.
# Tests used:
# ferric WT DHP B [1] = target: T1, ferric WT DHP B (Amphitrite ornata, UniProt Q9NAV7); assay: H2O2-dependent oxidation of haloindoles monitored by HPLC; assay type: biochemical; conditions: for conversion (%): 5 min
# T1 sequence (Q9NAV7 1-138): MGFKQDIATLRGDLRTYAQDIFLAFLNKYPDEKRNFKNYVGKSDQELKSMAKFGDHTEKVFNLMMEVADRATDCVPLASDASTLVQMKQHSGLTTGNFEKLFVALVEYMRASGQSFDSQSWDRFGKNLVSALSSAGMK
# Method in brief: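 Triplicate reactions at 25 °C in 5% MeOH/100 mM KPi, pH 7, unless pH varied. Ferric DHP B (10 μM final) was premixed with substrate (500 μM final), and reactions were started with H2O2 (500 μM). Additives: 10% v/v DMSO, 500 μM mannitol, SOD, or buffer containing 500 mM sodium formate. Reactions were quenched with excess catalase after 5 min and diluted 10-fold. C18 reverse-phase HPLC used photodiode-array detection, with conversion from standard calibration curves.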
# DHP A Ferric = assay: H2O2-dependent oxidation of haloindoles monitored by HPLC, isoenzyme A; assay type: biochemical, Amphitrite ornata; conditions: DHP A Ferric 10 μM; [haloindole] = [H2O2] = 500 μM; pH 7, 25 °C, 5 min
# Method in brief: (§1)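 Triplicate reactions at 25 °C, pH 7, in 5% MeOH/100 mM KPi. Enzyme (10 μM final; ferric isoenzyme A or oxyferrous DHP B) was premixed with haloindole (500 μM), and reactions were started with 500 μM H2O2. After 5 min, reactions were quenched with excess catalase and diluted 10-fold in buffer. Analysis was by C18 reverse-phase HPLC (water/TFA to MeCN gradient) with diode-array detection, quantified against standard calibration curves.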
# ferric WT DHP B [2] = target: T1, ferric WT DHP B; conditions: cited from earlier work
# ferric DHP B = target: T2, ferric DHP B (Amphitrite ornata, UniProt Q9NAV7); assay: Reactivity studies of 5-Br-3-oxindole by UV-vis; assay type: biochemical
# T2 sequence (Q9NAV7 1-138): T1 sequence (Q9NAV7 1-138)
# Method in brief: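 5-Br-3-acetoxyindole (250 μM) was incubated <1 min with or without 10 μM ferric wild-type DHP B in 5% MeOH/100 mM KPi, pH 7, in a quartz cuvette. Porcine liver esterase (45 U) started the reaction, and UV-vis spectra were taken over time, aerobically or anaerobically (argon-degassed solutions, glovebox, sealed cuvette). Indigo product was quantified at 659 nm using ε = 22 140 M–1 cm–1.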
# [3] = target: T3, horseradish peroxidase (HRP) (Armoracia rusticana, UniProt P00433); assay: H2O2-dependent oxidation of 5-Br-indole monitored by HPLC, HRP; assay type: biochemical; conditions: HRP 10 μM; [haloindole] = [H2O2] = 500 μM; pH 7, 25 °C, 5 min; n.d. = none detected
# T3 sequence (P00433 31-338 limits assumed): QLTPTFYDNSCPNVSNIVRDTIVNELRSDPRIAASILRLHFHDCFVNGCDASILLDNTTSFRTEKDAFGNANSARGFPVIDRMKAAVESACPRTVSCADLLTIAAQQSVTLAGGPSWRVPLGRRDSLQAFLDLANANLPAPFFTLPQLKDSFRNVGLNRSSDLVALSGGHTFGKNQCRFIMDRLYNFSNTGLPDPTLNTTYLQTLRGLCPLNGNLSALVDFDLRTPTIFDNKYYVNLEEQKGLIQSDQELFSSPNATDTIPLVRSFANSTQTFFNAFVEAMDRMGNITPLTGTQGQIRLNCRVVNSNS
# [4] = target: T4, DHP B(Y28F/Y38F) Compound I (Amphitrite ornata, UniProt Q9NAV7, Y29F/Y39F); assay: Double-mixing stopped-flow UV-vis, preformed Compound I; assay type: biochemical
# T4 sequence (Q9NAV7 1-138 Y29F/Y39F): T1 sequence (Q9NAV7 1-138) with Y29F, Y39F
# ferric WT DHP B [5] = target: T1, ferric WT DHP B; assay: 5-haloindole binding studies
# DHP B Oxyferrous = target: T5, DHP B Oxyferrous (Amphitrite ornata, UniProt Q9NAV7); assay: H2O2-dependent oxidation of haloindoles monitored by HPLC, oxyferrous enzyme; assay type: biochemical; conditions: DHP B Oxyferrous 10 μM; [haloindole] = [H2O2] = 500 μM; pH 7, 25 °C, 5 min
# T5 sequence (Q9NAV7 1-138): T1 sequence (Q9NAV7 1-138)
# Method in brief: as §1
# oxyferrous DHP B = target: T6, oxyferrous DHP B (Amphitrite ornata, UniProt Q9NAV7); assay: Stopped-flow UV-vis with oxyferrous DHP B / Compound II; assay type: biochemical; conditions: preincubated with 2.5 equiv 5-Br-indole, 5 equiv H2O2, pH 7
# T6 sequence (Q9NAV7 1-138): T1 sequence (Q9NAV7 1-138)
# Method in brief: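 Single-mixing rapid-scan stopped-flow at 20 °C in 5% MeOH/100 mM KPi, pH 7.0. Oxyferrous DHP B (10 μM) was preincubated with 2.5 equiv 5-Br-indole, then rapidly mixed with 5 equiv H2O2. 800 spectra were collected over 83 s. Spectra were fitted to component species to obtain relative concentration time courses.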
# WT DHP B Compound ES = target: T7, WT DHP B Compound ES (Amphitrite ornata, UniProt Q9NAV7); assay: Double-mixing stopped-flow UV-vis, preformed Compound ES; assay type: biochemical
# T7 sequence (Q9NAV7 1-138): T1 sequence (Q9NAV7 1-138)
# Method in brief: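 Double-mixing rapid-scan stopped-flow UV-vis at 20 °C in 5% MeOH/100 mM KPi, pH 7. Ferric wild-type DHP B (10 μM) was mixed with 10 equiv H2O2 and aged 350 ms to accumulate Compound ES. It was then mixed with 10, 25 or 50 equiv 5-Br-indole, and 800 scans were taken over 83 s. Spectra were fitted to component time courses.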
# [6] = target: horse heart myoglobin (hhMb) (Equus caballus, UniProt P68082); assay: H2O2-dependent oxidation of 5-Br-indole monitored by HPLC, myoglobin; assay type: biochemical; conditions: hhMb 10 μM; [haloindole] = [H2O2] = 500 μM; pH 7, 25 °C, 5 min; n.d. = none detected
# [7] = DHP B Ferric, anaerobic, [haloindole] = [H2O2] = 500 μM, pH 7, 25 °C
# [8] = 10 equiv 5-Br-indole, 10 equiv H2O2, pH 7
# [9] = read-out: apparent dissociation constant (Kd), 10 μM ferric WT DHP B, 100 mM KPi pH 7, 10% MeOH
# Chain of horse heart myoglobin (hhMb) (P68082 whole entry): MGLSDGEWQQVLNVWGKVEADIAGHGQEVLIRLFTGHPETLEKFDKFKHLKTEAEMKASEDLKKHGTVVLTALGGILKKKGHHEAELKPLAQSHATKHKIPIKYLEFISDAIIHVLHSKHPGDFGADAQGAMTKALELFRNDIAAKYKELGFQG
compound,measurement,setting,value
Brc1cccc2[nH]ccc12 [4-Br-indole],conversion (%),ferric WT DHP B [1]; [7],40.1 (±0.9) %
same,conversion (%),DHP A Ferric,15.7 (±0.7) %
"Oc1ccc(Br)cc1 [4-bromophenol, reference compound]",attenuation in reactivity of 5-Br-indole,ferric WT DHP B [1]; in the presence of 500 μM 4-bromophenol,2 fold
same,Kd,ferric WT DHP B [2],~1200 µM
"O=C1/C(=C2\Nc3ccc(Br)cc3C2=O)Nc2ccc(Br)cc21 [5,5′-Br2-indigo, (E)-5,5′-dibromo-[2,2′-biindolinylidene]-3,3′-dione]",product distribution of 5-Br-indole reaction (HPLC),"ferric WT DHP B [1]; 5-Br-indole 500 μM, DHP B 10 μM, H2O2 500 μM, pH 7, 1a determined from mass balance",~2%
same,"5,5′-Br2-indigo formation aerobic versus anaerobic",ferric DHP B; DHP present,~4 fold
same,"5,5′-Br2-indigo formed in the presence of DHP versus the absence of enzyme","ferric DHP B; aerobic, after 5 min",45 fold
same,"5,5′-Br2-indigo concentration formed from 5-Br-3-oxindole","ferric DHP B; anaerobic, 10 μM DHP, after 10 min",~8 µM
Brc1ccc2[nH]ccc2c1 [5-Br-indole],conversion (%),"ferric WT DHP B [1]; DHP B Ferric + 500 μM 4-BP, pH 7, 25 °C",23.2 (±5.1) %
same,conversion (%),"ferric WT DHP B [1]; DHP B Ferric + 500 μM mannitol, pH 7, 25 °C",46.2 (±1.6) %
same,conversion (%),"ferric WT DHP B [1]; DHP B Ferric + 500 mM formate, pH 7, 25 °C",45.8 (±1.1) %
same,conversion (%),"ferric WT DHP B [1]; DHP B Ferric + 10% DMSO, pH 7, 25 °C",45.0 (±4.4) %
same,conversion (%),"ferric WT DHP B [1]; DHP B Ferric + SOD ∼2 U/μL, pH 7, 25 °C",46.1 (±0.7) %
same,conversion (%),ferric WT DHP B [1]; [7],53.3 (±0.3) %
same,conversion (%),"ferric WT DHP B [1]; DHP B Ferric, pH 5, 25 °C",63.4 (±0.1) %
same,conversion (%),"ferric WT DHP B [1]; DHP B Ferric, pH 6, 25 °C",54.7 (±1.9) %
same,conversion (%),"ferric WT DHP B [1]; DHP B Ferric, pH 8, 25 °C",34.4 (±2.4) %
same,conversion (%),[3],no reactivity
same,conversion (%),DHP A Ferric,20.3 (±1.7) %
same,time to conversion to oxyferrous DHP B(Y28F/Y38F),[4]; 10 equiv 5-Br-indole,697 s
same,time to conversion to oxyferrous DHP B(Y28F/Y38F),[4]; 50 equiv 5-Br-indole,120 s
same,Kd,ferric WT DHP B [5],150 ± 10 µM
same,conversion (%),DHP B Oxyferrous,44.9 (±4.8) %
same,"kobs, conversion of oxyferrous DHP B to Compound II",oxyferrous DHP B,(3.30 ± 0.01) × 10^–2 s^–1
same,"kobs, formation of mixture of oxyferrous and ferric DHP B at longer observation times",WT DHP B Compound ES; [8],(1.39 ± 0.08) × 10^–2 s^–1
same,"kobs, reduction of preformed Compound ES to ferric DHP B",WT DHP B Compound ES; [8],(2.54 ± 0.05) × 10^5 M^–1 s^–1
same,time for reduction of Compound ES (within mixing time),WT DHP B Compound ES; ≥25 equiv 5-Br-indole,< 2.5 ms
same,conversion (%),[6],no reactivity
Clc1ccc2[nH]ccc2c1 [5-Cl-indole],Kd,ferric WT DHP B [5]; [9],317 ± 23 µM
Fc1ccc2[nH]ccc2c1 [5-F-indole],changes in the optical difference spectra upon binding,ferric WT DHP B [5]; even at the highest concentrations tested (up to 100 equiv),No significant changes
Ic1ccc2[nH]ccc2c1 [5-I-indole],Kd,ferric WT DHP B [5]; [9],62 ± 10 µM
c1ccc2[nH]ccc2c1 [indole],reactivity lower than 5-Br-indole,"ferric WT DHP B [1]; ferric WT DHP B, pH 7",2 fold
